PMC5469413 (Journal of immunology (Baltimore, Md. : 1950), 2017)

What was measured:
Staphylococcus epidermis = assay: Bacterial killing assay with recombinant whole IFN-β; type: cell-based; settings: incubated with IFN-β (Fig. S1)
Procedure, shortened: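 Overnight cultures subcultured to mid-log (OD₆₀₀=0.4), washed in sterile PBS and renormalised to OD₆₀₀=0.4. Bacteria resuspended in assay medium and incubated with recombinant whole IFN-β or vehicle in 100 μl reactions at 37°C with shaking. Ten-fold serial dilutions plated on LB to count surviving CFU.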

[1] = test system: S. aureus isogenic mutant lacking the dlt gene (Δdlt); assay: Bacterial killing assay with recombinant whole IFN-β, dlt-deficient strain; type: cell-based, Staphylococcus aureus; settings: increasing concentrations of IFN-β, 3 hours, CFU
Staphylococcus aureus = assay: Bacterial killing assay with recombinant whole IFN-β; type: cell-based; settings: 5×10^2 units/ml mIFN-β incubated at 37°C for 60 min, then bacteria 3 hours, CFU
[2] = test system: gram-negative strains of bacteria; assay: Killing assay with IFN-β helix 4 peptide, gram-negative bacteria; type: cell-based; settings: bacteria 1×10^5/ml, 6 μM mouse helix 4 peptide, 3 hours, 37°C, CFU (Fig. 6I)
Escherichia coli = assay: Bacterial killing assay with recombinant whole IFN-β; type: cell-based; settings: increasing doses of IFN-β, 3 hours, CFU

Substance: mIFN-β: recombinant whole mouse IFN-β (PBL Interferon)
- killing of Staphylococcus epidermis (Staphylococcus epidermis): observed killing
- killing of Δdlt S. aureus compared to WT [1]: increased killing of Δdlt bacteria compared to WT
- killing of S. aureus after pre-incubation at 37°C (Staphylococcus aureus): killing was not lost
- antimicrobial activity against gram-negative bacteria [2]: significantly less effective
- inhibitory or killing effect on Escherichia coli (Escherichia coli): did not observe any inhibitory or killing effect
